Test results reported in ChEMBL document CHEMBL2413016, “Synthesis and in vivo evaluation of [(18)F]2-(4-(4-(2-(2-fluoroethoxy)phenyl)piperazin-1-yl)butyl)-4-methyl-1,2,4-triazine-3,5(2H,4H)-dione ([(18)F]FECUMI-101) as an imaging probe for 5-HT1A receptor agonist in nonhuman primates” (Bioorg Med Chem, 2013).

Legend:
Nucleic Acid [1] = assay: Ratio of drug level in prefrontal cortex to cerebellum in baboon at 111 +/- 18 MBq, iv after 175 mins by PET analysis; type: ADME, organism-based; conditions: papio anubis, in vivo
Nucleic Acid [2] = assay: Ratio of drug level in dorsal raphe nucleus to cerebellum in baboon at 111 +/- 18 MBq, iv after 175 mins by PET analysis; type: ADME, organism-based; conditions: papio anubis, in vivo
[3] = Drug uptake in baboon temporal cortex at 111 +/- 18 MBq, iv by PET analysis in presence of WAY100635; type: ADME, organism-based; conditions: papio anubis, in vivo
Procedure, shortened: (§1)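 Baboon PET run as for baseline: ketamine/isoflurane anesthesia, iv bolus of tracer, 180 min 3-D acquisition, right and left regions averaged. WAY100635 maleate (0.5 mg/kg iv in 12 mL saline) was given at 50–60 min after tracer injection as a chase/blocking challenge.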

[4] = Metabolic stability of the compound in baboon plasma assessed as unmetabolized parent fraction after 90 mins by HPLC analysis; type: ADME, cell-free; conditions: papio anubis, read-out: Stability
Procedure, shortened: (§2)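 Radiotracer given as an iv bolus to anesthetized baboons. Arterial blood was drawn at 2, 12, 30, 60, 90, 120, 150 and 180 min and centrifuged at 2000 rpm for 1 min. Plasma was mixed with acetonitrile, vortexed and spun at 14,000 rpm for 4 min. The supernatant was counted, then analysed by reversed-phase HPLC with radioactivity detection. Parent percentage was corrected for background and decay, with a QC standard run at the start and end.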

[5] = Metabolic stability of the compound in baboon plasma assessed as unmetabolized parent fraction after 60 mins by HPLC analysis; type: ADME, cell-free; conditions: papio anubis, read-out: Stability; procedure, shortened: as §2
[6] = Metabolic stability of the compound in baboon plasma assessed as unmetabolized parent fraction after 2 mins by HPLC analysis; type: ADME, cell-free; conditions: papio anubis, read-out: Stability; procedure, shortened: as §2
[7] = Tmax in baboon amygdala at 111 +/- 18 MBq, iv by PET analysis; type: ADME, organism-based; conditions: papio anubis, in vivo
Procedure, shortened: (§3)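 Two fasted male baboons were given ketamine (10 mg/kg im) and kept under 1.5–2.0% isoflurane, with core temperature held at 37 °C. Tracer in 10% ethanol/90% saline was given as an iv bolus, and 3-D emission data were acquired for 180 min. Regional time-activity curves came from regions of interest, with right and left regions averaged.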

[8] = Metabolic stability of the compound in baboon plasma assessed as unmetabolized parent fraction after 12 mins by HPLC analysis; type: ADME, cell-free; conditions: papio anubis, read-out: Stability; procedure, shortened: as §2
Nucleic Acid [9] = assay: Ratio of drug level in thalamus to cerebellum in baboon at 111 +/- 18 MBq, iv after 175 mins by PET analysis; type: ADME, organism-based; conditions: papio anubis, in vivo
[10] = Binding to baboon plasma proteins; conditions: papio anubis
Plasma = assay: Binding to human plasma proteins
[11] = Tmax in baboon hippocampus at 111 +/- 18 MBq, iv by PET analysis; type: ADME, organism-based; conditions: papio anubis, in vivo; procedure, shortened: as §3
[12] = Tmax in baboon insula cortex at 111 +/- 18 MBq, iv by PET analysis; type: ADME, organism-based; conditions: papio anubis, in vivo; procedure, shortened: as §3
Nucleic Acid [13] = assay: Ratio of drug level in insular cortex to cerebellum in baboon at 111 +/- 18 MBq, iv after 175 mins by PET analysis; type: ADME, organism-based; conditions: papio anubis, in vivo
Nucleic Acid [14] = assay: Ratio of drug level in hippocampus to cerebellum in baboon at 111 +/- 18 MBq, iv after 175 mins by PET analysis; type: ADME, organism-based; conditions: papio anubis, in vivo
[15] = Metabolic stability of the compound in baboon plasma assessed as unmetabolized parent fraction after 150 mins by HPLC analysis; type: ADME, cell-free; conditions: papio anubis, read-out: Stability; procedure, shortened: as §2
Papio anubis = assay: Drug metabolism in baboon at 111 +/- 18 MBq, iv after 2 to 180 mins; type: ADME, organism-based; conditions: in vivo; procedure, shortened: as §2
[16] = Tmax in baboon prefrontal cortex at 111 +/- 18 MBq, iv by PET analysis; type: ADME, organism-based; conditions: papio anubis, in vivo; procedure, shortened: as §3
[17] = Metabolic stability of the compound in baboon plasma assessed as unmetabolized parent fraction after 180 mins by HPLC analysis; type: ADME, cell-free; conditions: papio anubis, read-out: Stability; procedure, shortened: as §2
[18] = Drug uptake in baboon prefrontal cortex at 111 +/- 18 MBq, iv by PET analysis in presence of WAY100635; type: ADME, organism-based; conditions: papio anubis, in vivo; procedure, shortened: as §1
Nucleic Acid [19] = assay: Ratio of drug level in cingulate cortex to cerebellum in baboon at 111 +/- 18 MBq, iv after 175 mins by PET analysis; type: ADME, organism-based; conditions: papio anubis, in vivo
[20] = Drug uptake in baboon caudate at 111 +/- 18 MBq, iv by PET analysis in presence of WAY100635; type: ADME, organism-based; conditions: papio anubis, in vivo; procedure, shortened: as §1
[21] = Tmax in baboon striatum at 111 +/- 18 MBq, iv by PET analysis; type: ADME, organism-based; conditions: papio anubis, in vivo
Procedure, shortened: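 Baseline PET in two fasted male baboons on an ECAT EXACT HR+ scanner. Animals were immobilized with ketamine (10 mg/kg im), kept on 1.5–2.0% isoflurane via endotracheal tube, held at 37 °C core temperature, and hydrated with 0.9% NaCl. Radiotracer in 10% ethanol/saline was given as an iv bolus. Emission was recorded for 180 min in 3-D mode. Region time-activity curves used right/left averaged ROIs.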

[22] = Tmax in baboon cerebellum at 111 +/- 18 MBq, iv by PET analysis; type: ADME, organism-based; conditions: papio anubis, in vivo; procedure, shortened: as §3
Nucleic Acid [23] = assay: Ratio of drug level in temporal cortex to cerebellum in baboon at 111 +/- 18 MBq, iv after 175 mins by PET analysis; type: ADME, organism-based; conditions: papio anubis, in vivo
[24] = Metabolic stability of the compound in baboon plasma assessed as unmetabolized parent fraction after 30 mins by HPLC analysis; type: ADME, cell-free; conditions: papio anubis, read-out: Stability; procedure, shortened: as §2
Nucleic Acid [25] = assay: Ratio of drug level in amygdala to cerebellum in baboon at 111 +/- 18 MBq, iv after 175 mins by PET analysis; type: ADME, organism-based; conditions: papio anubis, in vivo
[26] = Drug uptake in baboon thalamus at 111 +/- 18 MBq, iv by PET analysis in presence of WAY100635; type: ADME, organism-based; conditions: papio anubis, in vivo; procedure, shortened: as §1
[27] = Drug uptake in baboon amygdala at 111 +/- 18 MBq, iv by PET analysis in presence of WAY100635; type: ADME, organism-based; conditions: papio anubis, in vivo; procedure, shortened: as §1
[28] = Tmax in baboon cingulate cortex at 111 +/- 18 MBq, iv by PET analysis; type: ADME, organism-based; conditions: papio anubis, in vivo; procedure, shortened: as §3
[29] = Drug uptake in baboon hippocampus at 111 +/- 18 MBq, iv by PET analysis in presence of WAY100635; type: ADME, organism-based; conditions: papio anubis, in vivo; procedure, shortened: as §1
[30] = Drug uptake in baboon cerebellum at 111 +/- 18 MBq, iv by PET analysis in presence of WAY100635; type: ADME, organism-based; conditions: papio anubis, in vivo; procedure, shortened: as §1
[31] = Drug uptake in baboon insular cortex at 111 +/- 18 MBq, iv by PET analysis in presence of WAY100635; type: ADME, organism-based; conditions: papio anubis, in vivo; procedure, shortened: as §1
[32] = Drug uptake in baboon cingulate at 111 +/- 18 MBq, iv by PET analysis in presence of WAY100635; type: ADME, organism-based, Cingulate cortex; conditions: papio anubis, in vivo; procedure, shortened: as §1
[33] = Drug uptake in baboon anterior cingulate at 111 +/- 18 MBq, iv by PET analysis in presence of WAY100635; type: ADME, organism-based; conditions: papio anubis, in vivo; procedure, shortened: as §1
Nucleic Acid [34] = assay: Ratio of drug level in anterior cingulate cortex to cerebellum in baboon at 111 +/- 18 MBq, iv after 175 mins by PET analysis; type: ADME, organism-based; conditions: papio anubis, in vivo
[35] = Metabolic stability of the compound in baboon plasma assessed as unmetabolized parent fraction after 120 mins by HPLC analysis; type: ADME, cell-free; conditions: papio anubis, read-out: Stability; procedure, shortened: as §2

For `Cn1c(=O)cnn(CCCCN2CCN(c3ccccc3OCC[18F])CC2)c1=O`, the Ratio (Nucleic Acid [1]) was 1.8, the Ratio (Nucleic Acid [2]) was 1.75 and the Drug uptake [3] was “Active”. It also gave a remaining at 1.5 h [4] of 32.5%, a remaining at 1 h [5] of 37% and a remaining at 2 min [6] of 98%. It also gave a Tmax [7] of 3 min, a remaining at 0.2 h [8] of 74% and a Ratio (Nucleic Acid [9]) of 2. It also gave a plasma protein binding [10] of 35%, a plasma protein binding (Plasma) of 11.5% and a Tmax [11] of 3 min. It also gave a Tmax [12] of 3 min, a Ratio (Nucleic Acid [13]) of 2.3 and a Ratio (Nucleic Acid [14]) of 4. The remaining at 2.5 h [15] was 21.5%, the Drug metabolism (Papio anubis) was “Active” and the Tmax [16] was 3 min. The remaining at 3 h [17] was 18%, the Drug uptake [18] was “Active” and the Ratio (Nucleic Acid [19]) was 1.8. The Drug uptake [20] was “Active”, the Tmax [21] was 3 min and the Tmax [22] was 3 min. The Ratio (Nucleic Acid [23]) was 2, the remaining at 0.5 h [24] was 51% and the Ratio (Nucleic Acid [25]) was 2.4. The Drug uptake [26] was “Active”, the Drug uptake [27] was “Active” and the Tmax [28] was 3 min. The Drug uptake [29] was “Active”, the Drug uptake [30] was “Active” and the Drug uptake [31] was “Active”. The Drug uptake [32] was “Active”, the Drug uptake [33] was “Active” and the Ratio (Nucleic Acid [34]) was 2.5. The remaining at 2 h [35] was 23.5%.
